According to ChEMBL document CHEMBL5335768, “Expanding the knowledge around antitubercular 5-(2-aminothiazol-4-yl)isoxazole-3-carboxamides: Hit-to-lead optimization and release of a novel antitubercular chemotype via scaffold derivatization” (Eur J Med Chem, 2023):
≈ marks a conversion by molar mass, not a printed value. Calls of active or inactive are those of the source. The calls are words filed in the database; no cut-off is given here.

What was measured:
[1] = tested on: Mycobacterium tuberculosis; assay: Antitubercular activity against Mycobacterium tuberculosis H37Rv assessed as inhibition of bacterial growth incubated for 7 days by REMA method; type: functional
Mycobacterium avium [2] = assay: Antitubercular activity against Mycobacterium avium 11 assessed as inhibition of bacterial growth upto 100 uM measured after 4 days by broth microdilution method; type: functional, organism-based; conditions: time 4.0 day
How it was run: (§1)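 Twofold serial dilutions inoculated at OD600 0.05; incubated at 37 °C, shaking at 110 rpm, for 3 days (M. abscessus Bamboo) or 4 days (M. avium 11). […] Clarithromycin positive control; data representative of two independent replicates.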

[3] = tested on: Mycobacteroides abscessus; assay: Antitubercular activity against Mycobacterium abscessus Bamboo assessed as inhibition of bacterial growth upto 100 uM measured after 3 days by broth microdilution method; type: functional, organism-based; conditions: time 3.0 day; how it was run: as §1
[4] = Cytotoxicity against human THP-1 cells assessed as reduction in cell viability measured after 72 hrs by MTT assay; type: toxicity, cell-based
How it was run: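 THP-1 monocytes were differentiated to macrophages with PMA 100 ng/mL for 72 h. They were then exposed to compounds at 1, 10, 50 and 100 μM for 72 h, each tested twice. MTT at 1 mg/mL in RPMI with 5% FBS was added for 2 h at 37 °C; formazan was dissolved in DMSO and read at 570 nm. Viability is given as % of control; IC50 from non-linear regression.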

[5] = Metabolic stability of the compound in human liver microsomes assessed as parent residual fraction at 1 uM preincubated with NADP+ for 5 mins prior to compound addition by HPCLC-MRM-MS analysis; type: ADME, Microsome; conditions: read-out: Stability
How it was run: (§2)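 Pooled HLM at 1 mg/mL protein in 100 mM PBS pH 7.4 with an NADPH-regenerating mix: G6P 10 mM, NADP+ 2 mM, MgCl2 5 mM, G6PDH 1.5 U/mL (stock concentrations). Pre-incubated 5 min at 37 °C, then compound added to 1 μM final (1% DMSO).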

Mycobacterium marinum [6] = conditions: ATCC BAA-535, time 3.0 weeks
[7] = tested on: Mycobacteroides abscessus; assay: Antitubercular activity against Mycobacterium abscessus Bamboo assessed as inhibition of bacterial growth at 100 uM measured after 3 days by broth microdilution method; type: functional; conditions: 72 h, time 3 day; how it was run: as §1
Mycobacterium avium [8] = assay: Antitubercular activity against Mycobacterium avium 11 assessed as inhibition of bacterial growth at 100 uM measured after 4 days by broth microdilution method; type: functional; conditions: Mycobacterium avium, 11, 96 h, time 4 day
[9] = Half life in human liver microsomes at 1 uM preincubated with NADP+ for 5 mins prior to compound addition by HPLC-MRM-MS analysis; type: ADME, Microsome; how it was run: as §2
Mycobacterium marinum [10] = assay: Antitubercular activity against Mycobacterium marinum ATCC BAA-535 assessed as inhibition of bacterial growth measured after 3 weeks by broth microdilution method; type: functional; conditions: ATCC BAA-535, 504 h
[11] = Mycobacterium tuberculosis, H37Rv, 168 h, time 7 day, read-out: MIC90

SMILES	MIC90 [1, 11] [µg/mL]	IC50 at 72 h [4] [µg/mL]	further results
Cc1ccc(Nc2nc(-c3cc(C(=O)Nc4cccnc4)no3)cs2)cc1	10 (≈ 26.5 µM)	–	–
Cc1ccc(Nc2nc(-c3cc(C(=O)Nc4ccccn4)no3)cs2)c(O)c1	> 20	–	–
Cc1ccc(Nc2nc(-c3cc(C(=O)Nc4cccc(O)c4)no3)cs2)cc1	0.5 (≈ 1.27 µM)	48.7 (≈ 124 µM)	Activity (Mycobacterium avium [2]): inactive; Activity [3]: inactive
Nc1nc(-c2cc(C(=O)Nc3ccccc3)no2)cs1	> 20	–	remaining at 1 µM [5]: 97%
O=C(Nc1ccccn1)c1cc(-c2csc(Nc3ccc(CO)cc3)n2)on1	> 20	–	–
Cc1ccc(Nc2nc(-c3cc(C(=O)Nc4ccncc4)no3)cs2)cc1	1 (≈ 2.65 µM)	29.9 (≈ 79.2 µM)	Activity (Mycobacterium avium [2]): inactive; Activity [3]: inactive
CN[C@@H]1[C@H](O[C@H]2[C@H](O[C@H]3[C@H](O)[C@@H](O)[C@H](N=C(N)N)[C@@H](O)[C@@H]3N=C(N)N)O[C@@H](C)[C@]2(O)C=O)O[C@@H](CO)[C@H](O)[C@H]1O [STREPTOMYCIN]	0.25 (≈ 0.43 µM)	–	–
O=C(Nc1ccccn1)c1cc(-c2csc(Nc3ccc(C(F)(F)F)cc3)n2)on1	> 20	–	remaining at 1 µM [5]: 85%
Cc1ccc(Nc2nc(-c3cc(C(=O)Nc4ccc(C)cc4Cl)no3)cs2)cc1	> 20	–	–
Cc1ccc(Nc2nc(-c3cc(C(=O)Nc4ccccn4)no3)co2)cc1	2.5 (≈ 6.92 µM)	70.9 (≈ 196 µM)	–
Cc1ccc(Nc2nc(-c3cc(C(=O)Nc4ncccc4C)no3)cs2)cc1	> 20	–	–
Cc1ccc2nc(NC(=O)c3cc(C(=O)Nc4ccc(O)cc4)no3)sc2c1	–	–	MIC90 ([1]; time 7.0 day): inactive; MIC90 (Mycobacterium marinum [6]): inactive
Cc1ccc(Nc2nc(-c3cc(C(=O)Nc4cccc(C)c4)no3)cs2)cc1	0.5 (≈ 1.28 µM)	10.7 (≈ 27.4 µM)	Activity (Mycobacterium avium [2]): inactive; Activity [3]: inactive
Cc1ccc(Nc2nc(-c3cc(C(=O)Nc4ccccc4F)no3)cs2)cc1	1 (≈ 2.54 µM)	33.9 (≈ 85.9 µM)	–
Cc1ccc(Nc2nc(-c3cc(C(=O)Nc4cc(C)cc(C)c4)no3)cs2)cc1	> 20	–	–
O=C(Nc1ccccc1)c1cc(-c2csc(Nc3ccc(CO)cc3)n2)on1	> 20	–	–
Cc1ccc(Nc2nc(-c3cc(C(=O)Nc4nccs4)no3)cs2)cc1	> 40	–	–
Cc1ccc(Nc2nc(-c3cc(C(=O)Nc4cccc(C(F)(F)F)c4)no3)cs2)cc1	> 20	–	–
O=C(Nc1ccccn1)c1cc(-c2csc(Nc3ccccc3)n2)on1	> 20	–	inhibition at 100 µM [7]: 50%; inhibition at 100 µM (Mycobacterium avium [8]): 50%; t1/2 [9]: 66 min
O=C(Nc1ccccn1)c1cc(-c2csc(Nc3cc(F)cc(F)c3)n2)on1	> 20	–	–
O=C(Nc1ccccn1)c1cc(C(=O)Nc2nc3ccccc3s2)on1	–	–	MIC90 ([1]; time 7.0 day): inactive; MIC90 (Mycobacterium marinum [6]): inactive
COc1ccc2sc(NC(=O)c3cc(C(=O)Nc4cccc(C)c4)no3)nc2c1	–	–	MIC90 ([1]; time 7.0 day): inactive; MIC90 (Mycobacterium marinum [6]): inactive

SMILES	MIC90 [1, 11] [µg/mL]	IC50 at 72 h [4] [µg/mL]	further results
O=C(Nc1ccccc1)c1cc(-c2csc(Nc3cc(Cl)cc(Cl)c3)n2)on1	> 20	–	–
Nc1nc(-c2cc(C(=O)Nc3ccccn3)no2)cs1	> 20	–	remaining at 1 µM [5]: 96%
NNC(=O)c1ccncc1 [ISONIAZID]	–	–	MIC90 ([1]; time 7 day): 0.025 µg/mL (≈ 0.182 µM)
Cc1ccc(Nc2nc(-c3cc(C(=O)Nc4cccc(C)n4)no3)cs2)cc1	–	66.8 (≈ 171 µM)	MIC90 (Mycobacterium marinum [10]): 1 µg/mL (≈ 2.55 µM)
Cc1ccc2nc(NC(=O)c3cc(C(=O)Nc4ccccc4)no3)sc2c1	–	–	MIC90 ([1]; time 7.0 day): inactive; MIC90 (Mycobacterium marinum [6]): inactive
Cc1ccc(Nc2nc(-c3cc(C(=O)Nc4ccc(C)cc4C)no3)cs2)cc1	> 20	–	–
Cc1ccc(Nc2nc(-c3cc(C(=O)Nc4ccc(O)cc4)no3)cs2)cc1	0.5 (≈ 1.27 µM)	79.1 (≈ 202 µM)	Activity (Mycobacterium avium [2]): inactive; Activity [3]: inactive; MIC90 (Mycobacterium marinum [10]): 1 µg/mL (≈ 2.55 µM)
O=C(Nc1ccccc1)c1cc(-c2csc(Nc3ccccc3)n2)on1	1.25 (≈ 3.45 µM)	11.9 (≈ 32.8 µM)	inhibition at 100 µM [7]: 50%; inhibition at 100 µM (Mycobacterium avium [8]): 50%; t1/2 [9]: 43 min
Cc1ccc(Nc2nc(-c3cc(C(=O)Nc4cccc(F)c4)no3)cs2)cc1	2.5 (≈ 6.34 µM)	–	Activity (Mycobacterium avium [2]): inactive; Activity [3]: inactive
O=C(Nc1ccccc1)c1cc(-c2csc(Nc3ccc(C(F)(F)F)cc3)n2)on1	> 20	–	remaining at 1 µM [5]: 71%
Cc1cc(C)cc(Nc2nc(-c3cc(C(=O)Nc4ccccn4)no3)cs2)c1	> 20	–	–
Cc1ccc(Nc2nc(-c3cc(C(=O)Nc4ccnnc4)no3)cs2)cc1	> 20	–	–
Cc1ccc(NC(=O)c2cc(-c3csc(Nc4ccc(C)cc4)n3)on2)cc1	1 (≈ 2.56 µM)	47.5 (≈ 122 µM)	–
Cc1ccc(Nc2nc(-c3cc(C(=O)Nc4ccccc4O)no3)cs2)cc1	0.5 (≈ 1.27 µM)	53.1 (≈ 135 µM)	–
Cc1ccc2nc(NC(=O)c3cc(C(=O)Nc4ccccn4)no3)sc2c1	–	–	MIC90 ([1]; time 7.0 day): inactive; MIC90 (Mycobacterium marinum [6]): inactive
O=C(Nc1ccccn1)c1cc(-c2csc(Nc3cc(Cl)cc(Cl)c3)n2)on1	> 20	–	–
O=C(Nc1ccccc1)c1cc(-c2csc(Nc3ccc(Cl)cc3)n2)on1	1.25 (≈ 3.15 µM)	> 100	t1/2 [9]: 59 min; MIC90 (Mycobacterium marinum [10]): 2 µg/mL (≈ 5.04 µM)
Cc1cccc(NC(=O)c2cc(C(=O)Nc3nc4ccccc4s3)on2)c1	–	–	MIC90 ([1]; time 7.0 day): inactive; MIC90 (Mycobacterium marinum [6]): inactive
Cc1ccc(Nc2nc(-c3cc(C(=O)Nc4ncc(C)s4)no3)cs2)cc1	> 20	–	–
O=C(Nc1ccccc1)c1cc(C(=O)Nc2nc3ccccc3s2)on1	–	–	MIC90 ([1]; time 7.0 day): inactive; MIC90 (Mycobacterium marinum [6]): inactive
O=C(Nc1cccc(F)c1)c1cc(C(=O)Nc2nc3ccccc3s2)on1	–	–	MIC90 ([1]; time 7.0 day): inactive; MIC90 (Mycobacterium marinum [6]): inactive
Cc1ccc(Nc2nc(-c3cc(C(=O)Nc4cc(C)ccn4)no3)cs2)cc1	1 (≈ 2.55 µM)	86.3 (≈ 220 µM)	inhibition at 100 µM [7]: 50%; inhibition at 100 µM (Mycobacterium avium [8]): 50%

SMILES	MIC90 [1, 11] [µg/mL]	IC50 at 72 h [4] [µg/mL]	further results
O=C(Nc1ccccn1)c1cc(-c2csc(Nc3cc(Cl)c(Cl)c(Cl)c3)n2)on1	> 20	–	remaining at 1 µM [5]: 102%
O=C(Nc1ccccc1)c1cc(-c2csc(Nc3cc(F)cc(F)c3)n2)on1	> 20	–	–
O=C(Nc1ccc(O)cc1)c1cc(C(=O)Nc2nc3ccccc3s2)on1	–	–	MIC90 ([1]; time 7.0 day): inactive; MIC90 (Mycobacterium marinum [6]): inactive
O=C(Nc1ccccc1)c1cc(-c2csc(Nc3cc(Cl)c(Cl)c(Cl)c3)n2)on1	> 20	–	remaining at 1 µM [5]: 101%
CCOc1cccc(NC(=O)c2cc(-c3csc(Nc4ccc(C)cc4)n3)on2)c1	> 20	–	–
O=C(Nc1ccccc1)c1cc(-c2csc(Nc3cccc(O)c3)n2)on1	5 (≈ 13.2 µM)	–	t1/2 [9]: 34 min
O=C(Nc1cccc(O)c1)c1cc(C(=O)Nc2nc3ccccc3s2)on1	–	–	MIC90 ([1]; time 7.0 day): inactive; MIC90 (Mycobacterium marinum [6]): inactive
Cc1ccc(Nc2nc(-c3cc(C(=O)Nc4ccccn4)no3)cs2)cc1O	5 (≈ 12.7 µM)	> 100	Activity (Mycobacterium avium [2]): inactive; Activity [3]: inactive
Cc1ccc(Nc2nc(-c3cc(C(=O)Nc4ccccc4)no3)cs2)cc1O	2.5 (≈ 6.37 µM)	> 100	–
Cc1ccc(Nc2nc(-c3cc(C(=O)NCc4cccs4)no3)cs2)cc1	> 20	–	–
Cc1ccc(Nc2nc(-c3cc(C(=O)Nc4ccc(O)cc4)no3)cs2)cc1O	5 (≈ 12.2 µM)	–	t1/2 [9]: 19 min
Cc1ccc(Nc2nc(-c3cc(C(=O)Nc4ccc(Cl)cc4)no3)cs2)cc1	> 40	–	–
Cc1ccc(Nc2nc(-c3cc(C(=O)Nc4ccsc4)no3)cs2)cc1	1 (≈ 2.61 µM)	> 100	MIC90 (Mycobacterium marinum [10]): 1 µg/mL (≈ 2.61 µM)
Cc1ccc(Nc2nc(-c3cc(C(=O)Nc4ccccc4)no3)co2)cc1	1 (≈ 2.77 µM)	> 100	Activity (Mycobacterium avium [2]): inactive; Activity [3]: inactive
Cc1ccc(Nc2nc(-c3cc(C(=O)Nc4ccc(F)cc4)no3)cs2)cc1	1 (≈ 2.54 µM)	46.8 (≈ 119 µM)	Activity (Mycobacterium avium [2]): inactive; Activity [3]: inactive
Cc1cccc(NC(=O)c2cc(C(=O)Nc3nc4ccc(C)cc4s3)on2)c1	–	–	MIC90 ([1]; time 7.0 day): inactive; MIC90 (Mycobacterium marinum [6]): inactive
CCOC(=O)c1cc(-c2cccc(Nc3ccc(C)cc3)n2)on1	1.25 (≈ 3.87 µM)	> 100	–
Cc1ccc(Nc2nc(-c3cc(C(=O)N4CCCC4)no3)cs2)cc1	> 20	> 100	–
Cc1ccc(Nc2nc(-c3cc(C(=O)Nc4ccccc4C)no3)cs2)cc1	1 (≈ 2.56 µM)	63.7 (≈ 163 µM)	Activity (Mycobacterium avium [2]): inactive; Activity [3]: inactive
Cc1cc(C)cc(Nc2nc(-c3cc(C(=O)Nc4ccccc4)no3)cs2)c1	1 (≈ 2.56 µM)	70.9 (≈ 182 µM)	Activity (Mycobacterium avium [2]): inactive; Activity [3]: inactive
